Hits are enriched below; roughly 4.1% of the tested compounds scored in any of these assays.
KCC2 mod: modulates chloride dependent transport by human KCC2; AID 1456; KCC2 cells, thallium flux FluoZin-2 fluorescence; 2.2% of 190,000 active; B-score of Tl+ flux slope (higher = more flux/activation; lower = inhibition) at 10 µM;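 active = thallium flux slope and its plate-corrected score both differing from the plate sample mean at a set confidence after two filtering rounds, in either direction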;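 note: slope of fluorescence scaled to starting intensity during 10 to 20 s after thallium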
Redox H2O2 prof: compounds producing H2O2 with reducing agent – biochemical, NIH compound library profiling, artefact control for MLSCN library redox annotation, primary screen | activation, % at 10 µM | 0.03% of 200,000 active | DTT-dependent redox cycling H2O2, phenol red/HRP absorbance; 100% = 100 µM peroxide control, 0% = buffer | AID 878;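 active = activation of at least 50% relative to the plate's high and low controls in the primary single-dose screen; inactive = activation below 50%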;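 note: compound incubated with DTT at 0.8 mM final as the reducing agent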
Dynein cargo inh: dynein cargo transport inhibition. 3617.4 mouse cells, GR-EGFP nuclear translocation imaging; test concentration mostly 20 µM; stimulated with dexamethasone, 1 µM; stronger effect = lower value. z-score, hits read low. 0.47% of 220,000 active. AID 1381;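 active = plate z-score of nuclear minus cytoplasmic receptor signal below a set negative limit, without overly bright fluorescence or cell loss, cut at about -3.5 in these data, passing the limit was not always enough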;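 note: z-score of nuclear minus cytoplasmic ring GR-EGFP intensity difference per well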
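Buffer or medium: tetracycline-free induction medium containing charcoal-stripped FBS / Reagent: dexamethasone agonist, 1.0 µM final, for 30 min / Technique: automated 10x imaging of fixed Hoechst-stained cells / Times: induction 48 h, compound 1 h, agonist 30 min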
Autophagy mod: alters autophagy in cells | MEF GFP-LC3 puncta imaging; test concentration mostly 10 µM | calls only at 10 µM (by protocol) | 0.98% of 190,000 active | AID 463193;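 active = percentage of spot-positive cells more than 3 SD above its plate mean, without a fluorescence outlier flag or 80% toxicity; inconclusive = no clear call, values can overlap the other calls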;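 note: spot-positive cell cutoff set from DMSO-treated cells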
ROMK primary: modulators of human ROMK potassium channel; Tet-inducible ROMK, thallium flux fluorescence; actives lie on both sides; P48048; B-score at 10 µM; 2% of 130,000 active;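 active = signal ratio slope over the read window, or its plate-corrected B-score, at least 3 SD from the plate mean, either direction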;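 note: B-score of the F/F0 ratio slope over 7 to 12 s after thallium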
Target sequence (P48048 whole entry, looked up): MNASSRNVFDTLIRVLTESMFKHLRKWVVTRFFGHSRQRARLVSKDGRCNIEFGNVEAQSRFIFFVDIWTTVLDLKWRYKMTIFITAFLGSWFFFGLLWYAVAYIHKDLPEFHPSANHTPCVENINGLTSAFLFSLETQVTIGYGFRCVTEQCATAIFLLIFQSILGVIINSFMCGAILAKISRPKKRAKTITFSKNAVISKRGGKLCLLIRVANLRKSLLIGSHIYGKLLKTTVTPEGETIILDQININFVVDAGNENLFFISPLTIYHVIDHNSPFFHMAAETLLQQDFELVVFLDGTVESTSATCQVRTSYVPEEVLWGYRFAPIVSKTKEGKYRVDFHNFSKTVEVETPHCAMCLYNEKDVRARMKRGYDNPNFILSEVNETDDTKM
ROMK retest: confirmation of human ROMK potassium channel modulators | normalized thallium flux (F/F0 slope) at 10 µM | shares compounds with ROMK primary | ROMK thallium flux, fluorescence ratio; stronger effect = lower value | 54% of 3,000 active;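 active = Flux at 10 µM at least 3 SD below or above vehicle control mean in one or both replicates; inconclusive = no clear call, values can overlap the other calls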
Numbers without * were called inactive; i = inactive; u = inconclusive; x = no result given; + = active, no number.

SMILES | KCC2 mod | Redox H2O2 prof | Dynein cargo inh | Autophagy mod | ROMK primary | ROMK retest
CCOc1ccccc1C1C(C#N)=C(N)Oc2cc(N)ccc21 (stereo unspecified) | -0.86 | 0 | 0.86 | i | -4.2* | 0.053*
Cc1[nH]n(-c2ccc(Br)cc2)c(=O)c1C=Nc1ccc(S(=O)(=O)Nc2nccs2)cc1 | 0.62 | 0 | 1.3 | i | x | 0.086
Cc1cccc(C(=O)NC2=NCCS2)c1 | -0.2 | -1 | -0.38 | i | 0.37 | x
COc1cccc(-c2nc(=S)c3c(o2)CCCC3)c1 | 2.6 | -1 | 0.18 | i | 0.27 | x
CC(=O)c1c(C)nc(-c2cccc([N+](=O)[O-])c2)n1O | 1 | 0 | -0.057 | i | -4.7* | 0.063*
CCc1c(C)nn(C(=O)/C(C#N)=C\N(C)C)c1C | -0.41 | 0 | -0.24 | i | -0.019 | x
CC(C)OC(=O)c1c2c(n3ccccc13)C(=O)c1ccccc1C2=O | -0.019 | 1 | -0.79 | i | x | 0.051*
CC1=NN(C(N)=S)C(=O)C1N=Nc1c(C)cc(C)cc1C (stereo unspecified) | 1.9 | 0 | -0.04 | i | x | x
CCc1cc2cc3c(cc2nc1SCC(=O)Nc1cc(C)on1)OCO3 | 1.2 | 1 | 2 | + | x | 0.073
Cc1oc(-c2ccccc2F)nc1CN1CCC(C(=O)NCCC2=CCCCC2)CC1 | -0.92 | 0 | -0.61 | i | -5.4* | 0.056*
Clc1cccc(Cl)c1Cn1ccc(C2CC2)n1 | -1.8 | -3 | -0.53 | i | -0.26 | x
CCOC(=O)C1CCCNC1=O (stereo unspecified) | -0.41 | x | 0.84 | x | x | x
CCN(C1CCCCC1)S(=O)(=O)c1ccc(OC)c(C)c1 | -0.52 | 1 | -0.73 | i | -3.4* | 0.066*
CC(=O)NNC(=S)Nc1cc(S(=O)(=O)N(C)C)ccc1C | 1.2 | 0 | -0.8 | i | 0.72 | x
Cc1c(C)n(Cc2ccccc2)c2ccc(C(=O)OCCN(C)C)cc12 | 0.88 | -1 | -1.1 | i | -3.5* | 0.059*
O=C(CO/N=C/c1c(Cl)cccc1Cl)NNC(=O)c1cccc(Cl)c1 | 1.4 | x | 1 | x | -0.3 | x
CCOC(=O)Cn1ccc(-c2ccccc2)c(C#N)c1=O | -1.6 | -1 | 0.38 | i | -0.44 | x
COc1ccc(C(=O)/C=C2/c3ccccc3CC(C)(C)N2C)cc1OC | -0.05 | 0 | 0.29 | i | 0.23 | x
CCCCCNc1nc(-c2ccccc2)nc(-n2ccnc2)n1 | 0.74 | 0 | 0.11 | i | x | 0.085
CC(=O)Nc1ccc(NC(=O)CSc2ccccn2)cc1 | 0.34 | -1 | -0.6 | i | x | x
Cc1cc(/C(N)=N/OC(=O)c2cccc(Cl)c2)no1 | -0.02 | x | -0.44 | x | x | x
COc1ccc(CNC(=O)C/C(C)=N/NC(=O)COc2ccc(C)cc2Br)cc1 | -0.56 | 0 | -1.5 | i | 3.4* | 0.074
CCCOc1ccc(-c2cc(C(=O)NCC3CCCO3)c3ccccc3n2)cc1 (stereo unspecified) | 0.24 | 0 | 0.46 | i | -4.2* | u
CCCCCc1cc(O)c2c(C)cc(=O)oc2c1 | 0.041 | 2 | -0.41 | i | x | 0.055*
CCn1c2ccccc2c2cc(/C=N/n3c(-c4cc(C)[nH]n4)n[nH]c3=S)ccc21 | -0.8 | x | -0.63 | x | 0.42 | x
SMILES | KCC2 mod | Redox H2O2 prof | Dynein cargo inh | Autophagy mod | ROMK primary | ROMK retest
CCC(C)c1cc(S(=O)(=O)N2CCOCC2)ccc1OC (stereo unspecified) | -0.43 | 0 | -0.79 | i | -3.7* | u
O=C1N=C2SCCN2/C1=C\c1ccc(Cl)cc1 | -0.5 | 0 | -0.65 | i | -7.6* | 0.047*
COc1ccc(OC)c(/C=c2\sc3nc(-c4cccs4)nn3c2=O)c1 | x | -1 | -0.58 | i | x | 0.062*
ClC1(Cl)CC1CSc1nc2ccccc2[nH]1 (stereo unspecified) | -1.3 | 0 | 0.26 | i | -4.3* | 0.085
Cc1ccc(S(=O)(=O)NCCc2ccncc2)cc1 | 0.62 | 4 | 0.44 | i | x | x
Nc1[nH]ncc1N=Nc1ccc(Cl)cc1 | -0.36 | 0 | -0.31 | i | -0.38 | x
O=C(O)CCCCCN1C(=O)/C(=C/c2ccncc2)SC1=S | 0.11 | 0 | 0.71 | i | -4.2* | 0.048*
N#C/C(=C\c1cccc(Cl)c1)c1n[nH]c(Cn2cncn2)n1 | -1.7 | 1 | -0.25 | i | -2.6* | 0.053*
Cc1ccc(-c2csc3nc4c5ccccc5c(NCCCN5CCOCC5)nn4c(=O)c23)cc1 | 0.5 | 0 | -0.18 | i | 0.3 | x
CCOC(=O)CN(c1cc([N+](=O)[O-])ccc1OC)S(C)(=O)=O | 0.29 | -1 | -1 | i | -0.35 | x
Cc1ccsc1/C=N/NC(=O)C1CC(=O)N(c2ccccc2)C1 (stereo unspecified) | -0.076 | 0 | 0.63 | i | x | x
COc1ccccc1C1NC=C([N+](=O)[O-])C=C1[N+](=O)[O-] (stereo unspecified) | -3.5 | -1 | -0.75 | i | x | 0.051*
COc1ccc(C(C[N+](=O)[O-])c2c(-c3ccccc3)cc3ccccn23)cc1 (stereo unspecified) | -0.44 | 0 | 2.1 | i | -3.7* | 0.084
NC(=O)c1ccccc1NC(=O)CCc1ccccc1 | 0.34 | -1 | 0.15 | i | x | 0.087
COCCCC1CCN(C(=O)CCc2nnc(CCCCc3ccccc3)o2)CC1 | -2.9 | 0 | -0.52 | i | 0.42 | x
Cn1c(=O)[nH]c(=O)c2c1nc1n2CC(COc2ccc3ccccc3c2)O1 (stereo unspecified) | -0.24 | x | -0.32 | x | 0.6 | x
C=CCN=C(NC#N)SC | -0.95 | x | 0.54 | x | x | x
COc1ccc(-c2n(CC(=O)OC3CC(C)CCC3C(C)C)c3ccccc3[n+]2C)cc1 (stereo unspecified) | -0.41 | 0 | 0.98 | + | -1.8* | 0.038*
O=C(CSc1ccc2nnc(-c3ccc(F)cc3)n2n1)NCC1CCCO1 (stereo unspecified) | -0.77 | 1 | -1.1 | i | 0.95 | x
CN(C)/C=C(/C(=O)c1ccc(Cl)cc1)S(=O)(=O)c1ccc(Cl)cc1 | -0.1 | -6 | -0.37 | i | x | 0.082
Cc1ccccc1OCCc1c(C)[nH]c(=S)[nH]c1=O | 0.21 | 3 | -0.3 | i | 1.7* | 0.085
Fc1ccc(-n2cc(-c3ccccc3)c3c(NN4CCOCC4)ncnc32)cc1 | -0.6 | 0 | 0.13 | i | -4.2* | 0.048*
Cc1c(Cl)cccc1NC(=O)CSCC(N)=O | 0.92 | 0 | -0.47 | i | x | x
COc1ccc(N=Cc2c(O)ccc3ccccc23)cc1 | -0.00026 | 0 | -0.19 | i | -2.8 | x
